Converted amounts (≈) assume the structure as drawn.
Legend:
[1] = AUC (infinity) in Sprague-Dawley rat at 2 mg/kg, po; type: ADME, organism-based; parameters: dose 2 mg/kg, route oral, time infinity; conditions: plasma
Summary of the method: (§1)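 Male Sprague-Dawley rats given 2.0 mpk orally in 10 mL/kg of 30% hydroxypropyl-β-cyclodextrin adjusted to pH 2.2 with methanesulfonic acid.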

[2] = Solubility of the compound in phosphate buffered saline at pH 7.4; type: physicochemical
[3] = Oral bioavailability in Sprague-Dawley rat at 2 mg/kg; type: ADME, organism-based; conditions: in vivo; summary of the method: as §1
[4] = Solubility of the compound in simulated intestinal fluid; type: physicochemical
[5] = Volume of distribution at steady state in Sprague-Dawley rat at 0.5 mg/kg, iv; type: ADME, organism-based; parameters: dose 0.5 mg/kg, route intravenous; conditions: in vivo, read-out: Vdss
[6] = Solubility of the compound in 0.01 N HCl; type: physicochemical
[7] = Cmax in Sprague-Dawley rat at 2 mg/kg, po; type: ADME, organism-based; parameters: dose 2 mg/kg, route oral; conditions: in vivo; summary of the method: as §1
[8] = test system: Plasma; test: Drug metabolism in rat plasma assessed as formation of mono-oxidized product at 10 uM after 3 hrs; type: ADME, cell-free

Row | Structure (SMILES) | AUC(0-inf) [1] [µM·h] | solubility [2] [µg/mL] | bioavailability [3] [%] | solubility [4] [µg/mL] | Vd [5] [L/kg] | solubility [6] [µg/mL] | Cmax [7] [nM] | Drug metabolism [8]
1 | Nc1cncc(Nc2ccc(Oc3ccc(OC(F)(F)F)cc3)cc2)n1 | 0.76 | 1 (≈ 2.76 µM) | 13 | 109 (≈ 301 µM) | 2.1 | 7 (≈ 19.3 µM) | 220 | –
2 | Nc1ncnc(Nc2ccc(Oc3ccc(Cl)cc3)cc2)n1 | – | 1 (≈ 3.19 µM) | – | 7 (≈ 22.3 µM) | – | 6 (≈ 19.1 µM) | – | Active

— ChEMBL document CHEMBL2010700, “The discovery of aminopyrazines as novel, potent Na(v)1.7 antagonists: hit-to-lead identification and SAR” (Bioorg Med Chem Lett, 2012)
